Assay results reported in ChEMBL document CHEMBL2086369, “Design, synthesis, and pharmacological characterization of indol-3-ylacetamides, indol-3-yloxoacetamides, and indol-3-ylcarboxamides: potent and selective CB2 cannabinoid receptor inverse agonists” (J Med Chem, 2012).
Active and inactive are the calls of the source. No cut-off for these calls is given here.

Tests used:
[1] = molecular target: Cannabinoid receptor 1 (Homo sapiens, UniProt P21554); experiment: biochemical; type: cell-based, HEK293
Chain of Cannabinoid receptor 1 (P21554 whole entry): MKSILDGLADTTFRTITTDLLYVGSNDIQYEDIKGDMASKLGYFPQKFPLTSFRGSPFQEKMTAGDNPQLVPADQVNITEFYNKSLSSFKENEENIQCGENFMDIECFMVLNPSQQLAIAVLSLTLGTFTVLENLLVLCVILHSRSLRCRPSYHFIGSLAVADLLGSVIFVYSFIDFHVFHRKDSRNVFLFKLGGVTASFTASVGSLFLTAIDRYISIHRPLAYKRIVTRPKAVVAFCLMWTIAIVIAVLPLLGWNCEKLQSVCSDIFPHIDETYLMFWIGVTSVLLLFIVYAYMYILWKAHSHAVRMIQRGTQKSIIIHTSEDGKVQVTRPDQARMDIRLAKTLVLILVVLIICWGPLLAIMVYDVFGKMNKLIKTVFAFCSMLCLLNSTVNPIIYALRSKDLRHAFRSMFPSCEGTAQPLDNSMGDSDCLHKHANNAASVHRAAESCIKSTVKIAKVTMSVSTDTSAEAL

[2] = molecular target: T1, Cannabinoid receptor 2 (Homo sapiens, UniProt P34972); experiment: Displacement of [3H]CP-55,940 from human recombinant CB2 receptor transfected in HEK cells; type: cell-based, HEK293
T1 sequence (P34972 whole entry): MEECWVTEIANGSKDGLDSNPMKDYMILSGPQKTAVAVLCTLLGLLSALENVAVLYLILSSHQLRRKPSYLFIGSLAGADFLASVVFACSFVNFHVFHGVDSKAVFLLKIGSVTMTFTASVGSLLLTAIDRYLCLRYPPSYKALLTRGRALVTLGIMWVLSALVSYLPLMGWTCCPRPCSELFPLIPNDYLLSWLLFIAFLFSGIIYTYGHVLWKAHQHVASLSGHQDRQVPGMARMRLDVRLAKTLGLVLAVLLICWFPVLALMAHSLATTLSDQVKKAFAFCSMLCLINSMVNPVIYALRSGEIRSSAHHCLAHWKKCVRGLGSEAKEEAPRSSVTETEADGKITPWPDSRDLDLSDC

[3] = species on record: Homo sapiens; experiment: Selectivity index, ratio of Ki for human recombinant CB1 receptor to Ki for human recombinant CB2 receptor
[4] = system: Mus musculus; experiment: Analgesic activity in mouse assessed as reduction of formalin-induced inflammatory pain at 1 mg/kg, ip administered 15 mins before formalin challenge measured for 15 to 60 mins in presence of CB2 agonist COR167; type: functional, organism-based; design: dose 1 mg/kg
Procedure, shortened: (§1)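 Mice (n = 8−10 per group) got compound ip (1 or 3 mg/kg) or vehicle 15 min before formalin (1.25% in saline, 30 μL) into the dorsal hindpaw. Where used, COR167 (1 mg/kg, ip) was given 5 min before compound. Time spent licking plus elevating the paw was scored every 5 min over phase 1 (0−7 min) and phase 2 (15−60 min). Mean ± SEM; ANOVA with Dunnett's test.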

[5] = molecular target: T1, Cannabinoid receptor 2; experiment: Inverse agonist activity at human CB2 receptor expressed in CHO cells assessed as increase of forskolin-induced cAMP level at 1 uM by scintillation counting; type: functional, cell-based
Procedure, shortened: (§2)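 CHO cells expressing human CB2, trypsinized, 1 × 10⁶ cells per assay in HEPES-buffered saline with glucose, pH 7.4, 37 °C. Preincubated 10 min with 0.5 mM Ro 20-1724. Compound tested with 1 μM forskolin. Stopped with cold 6% TCA, ether-extracted, cAMP measured by [³H]cAMP competition binding to adrenal binding protein with scintillation counting. Given as % cAMP increase; means of ≥4 experiments in duplicate.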

[6] = system: Mus musculus; experiment: Antinociceptive activity in mouse assessed as reduction of formalin-induced nocifensive response at 1 to 3 mg/kg, ip administered 15 mins before formalin challenge measured for 0 to 7 mins; type: functional, organism-based
Procedure, shortened: as §1

[7] = system: Mus musculus; experiment: Antinociceptive activity in mouse assessed as reduction of formalin-induced nocifensive response at 1 mg/kg, ip administered 15 mins before formalin challenge measured for 0 to 7 mins in presence of CB2 agonist COR167; type: functional, organism-based; design: dose 1 mg/kg
Procedure, shortened: as §1

[8] = system: Mus musculus; experiment: Analgesic activity in ip dosed mouse assessed as reduction of formalin-induced inflammatory pain administered 15 mins before formalin challenge measured for 15 to 60 mins; type: functional, organism-based
Procedure, shortened: as §1

[9] = molecular target: T1, Cannabinoid receptor 2; experiment: Inverse agonist activity at human CB2 receptor expressed in CHO cells assessed as increase of forskolin-induced cAMP level at 10 uM by scintillation counting; type: functional, cell-based
Procedure, shortened: as §2

[10] = molecular target: T1, Cannabinoid receptor 2; details: CHO, 1 uM
[11] = molecular target: T1, Cannabinoid receptor 2; details: CHO, 10 uM

SMILES | Ki [1] [nM] | Ki [2] [nM] | Ratio Ki [3] | further results
C=CCn1cc(CC(=O)NC23CC4CC(CC(C4)C2)C3)c2cc(Br)ccc21 | > 10000 | 1090 | > 9 | –
CCCCCn1cc(C(=O)C(=O)NC23CC4CC(CC(C4)C2)C3)c2cc(-c3ccco3)ccc21 | 345 | 0.37 | 932 | Activity [4]: Active; Activity [5]: 138%; Activity [6]: inactive; Activity [7]: Active; Activity [8]: Dose-dependent effect; Activity [9]: 163%
CCCCCn1cc(C(=O)C(=O)NC23CC4CC(CC(C4)C2)C3)c2cc(-c3ccccc3)ccc21 | > 10000 | 12.7 | > 787 | Activity [5]: 55%; Activity [9]: 70%
CCCCCn1cc(C(=O)C(=O)NC2CCCCC2)c2cc(-c3ccccc3)ccc21 | > 10000 | 11.2 | > 892 | –
C=CCn1cc(CC(=O)NC2CCCCCC2)c2cc(-c3ccco3)ccc21 | > 10000 | 377 | > 26 | –
C=CCn1cc(CC(=O)NC23CC4CC(CC(C4)C2)C3)c2cc(-c3ccco3)ccc21 | 560 | 50 | 11.2 | –
CCCn1cc(CC(=O)NC23CC4CC(CC(C4)C2)C3)c2cc(-c3ccccc3)ccc21 | 1510 | 11.8 | 128 | –
C=CCCn1cc(CC(=O)NC23CC4CC(CC(C4)C2)C3)c2cc(-c3ccccc3)ccc21 | 1830 | 17.8 | 103 | –
CCCCCn1cc(C(=O)NC23CC4CC(CC(C4)C2)C3)c2cc(-c3cccs3)ccc21 | 3620 | 6.37 | 568 | Activity [5]: 106%; Activity [9]: 135%
CCCCCn1cc(C(=O)NC23CC4CC(CC(C4)C2)C3)c(=O)c2cc(-c3ccco3)ccc21 | > 10000 | – | – | –
C=CCn1cc(C(=O)NC23CC4CC(CC(C4)C2)C3)c2cc(-c3ccco3)ccc21 | 2790 | 5.73 | 488 | –
C=CCn1cc(C(=O)NC23CC4CC(CC(C4)C2)C3)c2cc(-c3ccccc3)ccc21 | 48.2 | 1.82 | 26.5 | –
CCCCCn1cc(C(=O)NC23CC4CC(CC(C4)C2)C3)c2ccc(-c3ccccc3)cc21 | 2.03 | 3.52 | 0.6 | –
C=CCn1cc(CC(=O)NC2CCCCC2)c2cc(OCc3cccc(OC)c3)ccc21 | > 10000 | 400 | > 25 | –
O=C(Cc1cn(Cc2ccccc2)c2ccc(-c3ccccc3)cc12)NC12CC3CC(CC(C3)C1)C2 | > 10000 | 189 | > 52 | –
CCCCn1cc(CC(=O)NC23CC4CC(CC(C4)C2)C3)c2cc(-c3ccccc3)ccc21 | > 10000 | 20.5 | > 487 | –
CCn1cc(CC(=O)NC23CC4CC(CC(C4)C2)C3)c2cc(-c3ccccc3)ccc21 | 698 | 67 | 10.4 | –
CCCC(C)(C)c1ccc2c(c1)OC(C)(C)[C@@H]1CC=C(C)C[C@@H]21 | – | – | – | inhibition [10]: 87%; inhibition [11]: 94%
CCCCCn1cc(CC(=O)NC23CC4CC(CC(C4)C2)C3)c2cc(-c3ccco3)ccc21 | 1660 | 110 | 15.1 | –
O=C(Cc1c[nH]c2ccc(-c3ccccc3)cc12)NC12CC3CC(CC(C3)C1)C2 | > 10000 | 70.8 | > 141 | –
C=CCn1cc(C(=O)C(=O)NC23CC4CC(CC(C4)C2)C3)c2cc(-c3ccccc3)ccc21 | 3920 | 25.4 | 154 | –
Cn1cc(CC(=O)NC23CC4CC(CC(C4)C2)C3)c2cc(-c3ccccc3)ccc21 | 488 | 98 | 5 | –
CCCCCn1cc(C(=O)NC23CC4CC(CC(C4)C2)C3)c2cc(-c3ccccc3)ccc21 | 1050 | 11.6 | 90.7 | –
CCCCCn1cc(CC(=O)NC23CC4CC(CC(C4)C2)C3)c2cc(-c3ccccc3)ccc21 | 2380 | 70 | 34 | –
CCCCCn1cc(CC(=O)NC23CC4CC(CC(C4)C2)C3)c2cc(Br)ccc21 | 5510 | 170 | 32.4 | –
CCCCCn1cc(C(=O)NC23CC4CC(CC(C4)C2)C3)c2cc(-c3ccco3)ccc21 | 342 | 2.48 | 138 | Activity [4]: inactive; Activity [5]: 93%; Activity [6]: inactive; Activity [7]: inactive; Activity [8]: Dose-dependent effect; Activity [9]: 110%
C=CCn1cc(C(=O)C(=O)NC23CC4CC(CC(C4)C2)C3)c2cc(-c3ccco3)ccc21 | 3620 | 10.3 | 351 | Activity [5]: 62%; Activity [9]: 75%
C=CCn1cc(CC(=O)NC23CC4CC(CC(C4)C2)C3)c2cc(-c3ccccc3)ccc21 | 530 | 50 | 10.6 | Activity [5]: 67%; Activity [9]: 88%
C=CCn1cc(C(=O)NC23CC4CC(CC(C4)C2)C3)c2cc(-c3ccc(O)cc3)ccc21 | > 10000 | 22.2 | > 450 | Activity [5]: 51%; Activity [9]: 68%
